Series [1] is described as follows: Metabolic stability in mouse liver microsomes assessed as parent compound remaining after 30 mins. It counts as ADME, Microsome. The note with it: for Stabilty: microsomes, 0.5 h; for remaining at 0.5 h: liver microsomes, read-out: Stabilty. Put shortly:
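Compound incubated with mouse liver microsomes for 30 minutes at 37 °C, with dextromethorphan as positive control. Read-out is the percentage of unmodified compound remaining at 30 min.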

Series [2] can be described thus: Metabolic stability in mouse liver microsomes assessed as half life. It counts as ADME, Microsome. The note with it: for half-life: liver microsomes. An outline of the steps: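 Half-life in mouse liver microsome assays was calculated from the amount of compound remaining over time, with dextromethorphan as positive control.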
For a further series, the system named is HeLa C3. The experiment in a line: Inhibition of HSP70 in human HeLa C3 cells assessed as degradation of tau at >10 uM incubated for 24 hrs by Western blot analysis. The note with it: dose microM >10, time 24.0 hrs. It counts as cell-based. An outline of the steps: (§1)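 Cells treated for 24 h at the indicated concentrations, then lysed; total tau, Hsp72 and Hsp90 levels analyzed by Western blot. HeLaC3 cells over-express 0N4R tau. SH-SY5Y cells express tau at physiological levels.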
(A western blot detects proteins with antibodies after separation by electrophoresis.)

Series [3] in a line: Induction of heat shock response in human HeLa C3 cells assessed as effect on HSP72 expression at 3 to 30 uM incubated for 24 hrs by Western blot analysis. It counts as cell-based. As to conditions: hela c3, 24 h, dose 3-30 µM. Put shortly: as §1
Series [4] is described as follows: Induction of heat shock response in human HeLa C3 cells assessed as effect on HSP90 expression at 3 to 30 uM incubated for 24 hrs by Western blot analysis. It counts as cell-based. As to conditions: hela c3, 24 h, dose 3-30 µM. An outline of the steps:
as §1

For series [5], the system named is SH-SY5Y. The experiment in a line: Inhibition of HSP70 in human SH-SY5Y cells assessed as degradation of tau at 3 to 30 uM incubated for 24 hrs by Western blot analysis relative to control. It counts as cell-based. As to conditions: dose 3-30 µM. Put shortly: as §1
Series [6] has as its system SH-SY5Y. Kind of series: Induction of heat shock response in human SH-SY5Y cells assessed as effect on HSP72 expression at 3 to 30 uM incubated for 24 hrs by Western blot analysis. It counts as cell-based. As to conditions: dose 3-30 µM. An outline of the steps:
as §1

The test system of series [7] is SH-SY5Y. The experiment in a line: Induction of heat shock response in human SH-SY5Y cells assessed as effect on HSP90 expression at 3 to 30 uM incubated for 24 hrs by Western blot analysis. As to conditions: dose 3-30 µM. It counts as cell-based. An outline of the steps: as §1

Active and inactive are the calls of the source. The rule behind the calls is not given here.

For `CCn1c(=O)/c(=C2\Sc3ccccc3N2C)s/c1=C\c1ccccn1`, in series [1] (BLD = below limit of detection), the Stabilty result is reported as “Bld”. The half-life (commonly the time in which the quantity being followed falls by half) in series [2] was under 3 min.
Consider `CCn1c(=O)/c(=C2\Sc3c(F)cccc3N2C)s/c1=C\c1ccccn1`, for which the remaining at 0.5 h in series [1] came out at 12%.
As to `CCn1c(=O)/c(=C2\Sc3cccc(F)c3N2C)s/c1=C\c1ccncc1`, the remaining at 0.5 h in series [1] worked out at 33%.
As to `CCn1c(=O)/c(=C2\Sc3ccc(Cl)cc3N2C)s/c1=C\c1ccncc1`, the remaining at 0.5 h in series [1] was determined as 52%. Besides, the t1/2 in series [2] (microsomes) came out at 36 min. The inhibition (commonly the change of the read-out against control, counted positive when it falls) with HeLa C3 was “Active”. For the same compound, the Activity entry (in series [3]; in series [4]; in the series on SH-SY5Y [6]; in the series on SH-SY5Y [7]) was “Non-Toxic” in each case. Moreover, the inhibition in the series on SH-SY5Y [5] worked out at 80%.
Regarding `CCn1c(=O)/c(=C2\Sc3ccc(F)cc3N2C)s/c1=C\c1ccncc1`, in series [1], the remaining at 0.5 h came to 23%.
Regarding `CCn1c(=O)/c(=C2\Sc3cc(Cl)ccc3N2C)s/c1=C\c1ccncc1`, the remaining at 0.5 h in series [1] was determined as 39%. The half-life in series [2] came out at 22 min.
Take `CCn1c(=O)/c(=C2\Sc3cccc(F)c3N2C)s/c1=C\c1ccccn1`: the remaining at 0.5 h in series [1] was 12%.
As for `CCn1c(=O)/c(=C2\Sc3c(Cl)cccc3N2C)s/c1=C\c1ccncc1`, the Stabilty entry in series [1] was “Nd(Insoluble)”.
Turning to `CCn1c(=O)/c(=C2\Sc3cc(F)ccc3N2C)s/c1=C\c1ccccn1`, the remaining at 0.5 h in series [1] turned out to be 5%.
Still for that read-out and setting: the result for `CCn1c(=O)/c(=C2\Sc3ccc(F)cc3N2C)s/c1=C\c1ccccn1` reads 19%.
In the case of `CCn1c(=O)/c(=C2\Sc3cccc(Cl)c3N2C)s/c1=C\c1ccncc1`, the Stabilty entry in series [1] was “Nd(Insoluble)”.
As to `CCn1c(=O)/c(=C2\Sc3c(F)cccc3N2C)s/c1=C\c1ccncc1`, in series [1], the remaining at 0.5 h was 30%.
For the compound `CCn1c(=O)/c(=C2\Sc3cccc(Cl)c3N2C)s/c1=C\c1ccccn1`, the remaining at 0.5 h in series [1] was found to be 38%. Further, the half-life in series [2] turned out to be 23 min.
For `CCn1c(=O)/c(=C2\Sc3cc(Cl)ccc3N2C)s/c1=C\c1ccccn1`, the remaining at 0.5 h in series [1] was 13%.
`CCn1c(=O)/c(=C2\Sc3ccccc3N2C)s/c1=C\c1ccncc1`: in series [1], the remaining at 0.5 h was found to be 6%.
For the compound `COc1ccc2c(c1)[C@]13CCCC[C@@H]1[C@H](C2)N(C)CC3` [DEXTROMETHORPHAN], the half-life in series [2] came out at 25 min.
As to `CCn1c(=O)/c(=C2\Sc3cc(F)ccc3N2C)s/c1=C\c1ccncc1`, the remaining at 0.5 h in series [1] was determined as 13%.
In the case of `CCn1c(=O)/c(=C2\Sc3ccc(Cl)cc3N2C)s/c1=C\c1ccccn1`, the remaining at 0.5 h in series [1] was 37%. Also, the half-life in series [2] amounted to 17 min.
Consider `CCn1c(=O)/c(=C2\Sc3c(Cl)cccc3N2C)s/c1=C\c1ccccn1`, for which the remaining at 0.5 h in series [1] was found to be 17%.

Values taken from ChEMBL document CHEMBL4814053, “Inhibitors of heat shock protein 70 (Hsp70) with enhanced metabolic stability reduce tau levels” (Bioorg Med Chem Lett, 2021).
